This is an account of results in article PMC6954317 (Bioorganic chemistry, 2019).

Test [1] addresses SphK1 (Homo sapiens, UniProt Q9NYA1). Description: SphK1 inhibition, fluorometric assay with NBD-sphingosine as substrate. Type of test: biochemical. The gist of the method: (§1)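 Recombinant SphK1 or SphK2 at 100 nM in 30 mM Tris-HCl pH 7.4 with 150 mM NaCl, 10% glycerol, 0.05% Triton X-100 and 1% DMSO. Test compounds were dissolved in DMSO and screened at 650 μM; actives were then tested at several concentrations to derive IC50. NBD-sphingosine-1-phosphate formation was read by fluorescence (ex 550 nm, em 584 nm) at 37 °C.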

The target in test [2] is T1, SphK2 (Homo sapiens, UniProt Q9NRA0).
T1 sequence (Q9NRA0 1-654): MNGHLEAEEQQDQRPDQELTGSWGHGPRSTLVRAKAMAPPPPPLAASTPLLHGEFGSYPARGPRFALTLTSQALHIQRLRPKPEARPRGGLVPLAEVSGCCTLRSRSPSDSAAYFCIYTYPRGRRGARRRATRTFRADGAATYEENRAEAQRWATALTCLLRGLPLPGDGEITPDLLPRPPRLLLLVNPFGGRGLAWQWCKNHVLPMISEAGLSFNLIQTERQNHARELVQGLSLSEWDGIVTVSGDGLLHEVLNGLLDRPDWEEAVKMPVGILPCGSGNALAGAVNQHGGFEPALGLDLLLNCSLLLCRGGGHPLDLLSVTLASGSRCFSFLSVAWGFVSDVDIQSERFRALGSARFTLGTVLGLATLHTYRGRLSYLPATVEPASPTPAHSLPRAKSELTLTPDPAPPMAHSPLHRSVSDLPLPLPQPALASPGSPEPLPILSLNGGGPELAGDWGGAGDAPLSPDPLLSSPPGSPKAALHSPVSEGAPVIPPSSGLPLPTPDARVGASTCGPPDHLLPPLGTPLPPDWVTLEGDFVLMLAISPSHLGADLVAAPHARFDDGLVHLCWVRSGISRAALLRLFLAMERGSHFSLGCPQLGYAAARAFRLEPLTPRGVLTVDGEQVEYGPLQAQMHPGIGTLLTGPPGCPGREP
The experiment in a line: SphK2 inhibition, fluorometric assay with NBD-sphingosine as substrate. The class given is biochemical. Particulars: read-out: IC50 for SphK2; 100 nM recombinant SphK2, NBD-sphingosine, 37 °C. The gist of the method:
as §1

Test [3] has as its target T1, SphK2. Particulars: read-out: inhibitory effect reported for K145 on SphK2; cited from earlier work.

Like-named read-outs stand apart in the source and are kept apart here.

SphK1, sequence (Q9NYA1 whole entry): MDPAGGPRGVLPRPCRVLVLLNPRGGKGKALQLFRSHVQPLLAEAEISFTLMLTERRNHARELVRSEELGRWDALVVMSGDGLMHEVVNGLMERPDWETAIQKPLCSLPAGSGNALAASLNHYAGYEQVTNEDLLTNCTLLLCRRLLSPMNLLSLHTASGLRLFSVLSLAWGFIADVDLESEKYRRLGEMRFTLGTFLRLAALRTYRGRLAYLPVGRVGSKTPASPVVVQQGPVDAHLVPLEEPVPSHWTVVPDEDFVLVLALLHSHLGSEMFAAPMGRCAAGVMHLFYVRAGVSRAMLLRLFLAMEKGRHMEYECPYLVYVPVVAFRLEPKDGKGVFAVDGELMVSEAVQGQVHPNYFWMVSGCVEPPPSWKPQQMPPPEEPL

`O=c1[nH]c2cc(O)c(O)cc2cc1CNc1ccc(Nc2nccc(-c3ccc4ccccc4c3)n2)cc1` [19b, 6,7-dihydroxy-3-(((4-((4-(naphthalene-2-yl)pyrimidin-2-yl)amino)phenyl)amino)methyl)quinolin-2(1H)-one] returned an IC50 in test [1] of 15.7 µM.

As to “3-((4-(4-chlorophenyl)pyrimidin-2-yl)-1-yl)oxymethyl) quinolin-2(1H)-ones [compound 9]”, the IC50 in test [2] was found to be 18.2 µM.

Turning to `COc1cc2cc(CNc3ccc(Nc4nccc(-c5ccc6ccccc6c5)n4)cc3)c(=O)[nH]c2cc1OC` [16b, 6,7-dimethoxy-3-(((4-((4-(naphthalen-2-yl)pyrimidin-2-yl)amino)phenyl)amino)methyl)quinolin −2(1H)-one], the IC50 in test [1] is 18.7 µM.

As for `Oc1ccc(Nc2nccc(-c3ccc(Cl)cc3)n2)cc1` [4a, 4-((4-(4-chlorophenyl)pyrimidin-2-yl)amino)phenol], in test [1], the IC50 amounted to 43.9 µM.

Consider `CCCCOc1ccc(CCC=C2SC(=O)N(CCN)C2=O)cc1` [K145, 3-(2-amino-ethyl)-5-[3-(4-butoxyl-phenyl)-propylidene]-thiazolidine-2,4-dione], for which, in test [3], the IC50 is 4.3 µM.

Turning to `COc1ccc2[nH]c(=O)c(/C=C/C(=O)c3ccc(Nc4nccc(-c5ccc(Cl)cc5)n4)cc3)cc2c1` [11a, (E)-3-(3-(4-((4-(4-chlorophenyl)pyrimidin-2-yl)amino)phenyl)-3-oxoprop-1-en-1-yl)-6-methoxyquinolin-2(1H)-one], the IC50 in test [1] was determined as 28.2 µM.

Regarding `COc1ccc2[nH]c(=O)c(/C=C/C(=O)c3ccc(Nc4nccc(-c5ccc6ccccc6c5)n4)cc3)cc2c1` [11b, (E)-6-methoxy-3-(3-(4-((4-(naphthalen-2-yl)pyrimidin-2-yl)amino)phenyl)-3-oxoprop-1-en-1-yl)quinolin-2(1H)-one], the “selectivity SphK1 versus SphK2” value in test [1] (in words) is recorded as “selective inhibitory effect on SphK1”.

In test [1], `COc1cc2cc(CNc3ccc(Nc4nccc(-c5ccc(Cl)cc5)n4)cc3)c(=O)[nH]c2cc1OC` [16a, 3-(((4-((4-(4-chlorophenyl)pyrimidin-2-yl)amino)phenyl)amino)methyl)-6,7-dimethoxyquinolin-2(1H)-one] showed an IC50 of 59.1 µM.
